Test results reported in the RNAGym collection of RNA variant scans (doi:10.1002/anie.201605470).

B1: Osa-1-4 twister ribozyme (parent)
chain: CCGCCUAACACUGCCAAUGCCGGUCCCAAGCCCGGAUAAAAGUGGAGGGGGCGG

Variants of: B1
Test: self-cleavage, relative activity (ratio to wild type); higher = more cleavage; co-transcriptional
Procedure, shortened: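 A DNA template was synthesised for a 54-nucleotide twister ribozyme from Oryza sativa, with 97 % wild-type base and 1 % of each other base at each of the 48 positions downstream of the cleavage site. The ribozyme cleaved itself co-transcriptionally during 2 h of in vitro transcription at 37 °C. Reverse transcription with a template-switching oligonucleotide, PCR amplification and deep sequencing followed, and cleavage status came from reads with or without upstream sequence. Relative activity is the fraction cleaved normalised to wild type.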

Row | Variant | self-cleavage
1 | CCGCCUAACACUGCCAAUGCCGGUCCCAAGCGCGGAUAAAAGUGGAGGGCGCGG [C32G G50C] | 0.09
2 | CCGCCUAACACUGCCAAUGCCGGUCCCAAGCGCGGAUAAAAGUGGAGGGUGCGG [C32G G50U] | 0.11
3 | CCGCCUAACACUGCCAAUGCCGGUCCCAAGCGCGGAUAAAAGUGGAGGGAGCGG [C32G G50A] | 0.1
4 | CCGCCUAACACUGCCAAUGCCGGUCCCAAGCGCGGAUAAAAGUGGAUGGGGCGG [C32G G47U] | 0.04
5 | CCGCCUAACACUGCCAAUGCCGGUCCCAAGCGCGGAUAAAAGUGGAAGGGGCGG [C32G G47A] | 0.09
6 | CCGCCUAACACUGCCAAUGCCGGUCCCAAGCGCGGAUAAAAGUGGACGGGGCGG [C32G G47C] | 0.04
7 | CCGCCUAACACUGCCAAUGCCAGUCCCAAGCGCGGAUAAAAGUGGAGGGGGCGG [C32G G22A] | 0.1
8 | CCGCCUAACACUGCCAAUGCCCGUCCCAAGCGCGGAUAAAAGUGGAGGGGGCGG [C32G G22C] | 0.04
9 | CCGCCUAACACUGCCAAUGCCUGUCCCAAGCGCGGAUAAAAGUGGAGGGGGCGG [C32G G22U] | 0.07
10 | CCGCCUAAUACUGCCAAUGCCGGUCCCAAGCUCGGAUAAAAGUGGAGGGGGCGG [C32U C9U] | 0.05
11 | CCGCCUAAAACUGCCAAUGCCGGUCCCAAGCUCGGAUAAAAGUGGAGGGGGCGG [C32U C9A] | 0.02
12 | CCGCCUAAGACUGCCAAUGCCGGUCCCAAGCUCGGAUAAAAGUGGAGGGGGCGG [C32U C9G] | 0.09
13 | CCGCCUAACACUCCCAAUGCCGGUCCCAAGCGCGGAUAAAAGUGGAGGGGGCGG [C32G G13C] | 0.02
14 | CCGCCUAACACUACCAAUGCCGGUCCCAAGCGCGGAUAAAAGUGGAGGGGGCGG [C32G G13A] | 0.04
15 | CCGCCUAACACUUCCAAUGCCGGUCCCAAGCGCGGAUAAAAGUGGAGGGGGCGG [C32G G13U] | 0.01
16 | CCGCCUAACACUGCCAAUGCCGGUCCCAAGCUCGGAUAAAAGUGGAGGGGGCGG [C32U] | 0.24
17 | CCGCCUAACACUGCCAAUGCCGGUCCCAAGCUCGGAUAAAAGUGGAGGGGGUGG [C32U C52U] | 0.2
18 | CCGCCUAACACUGCCAAUGCCGGUCCCAAGCUCGGAUAAAAGUGGAGGGGGGGG [C32U C52G] | 0.15
19 | CCGCCUAACACUGCCAAUGCCGGUCCCAAGCUCGGAUAAAAGUGGAGGGGGAGG [C32U C52A] | 0.13
20 | CCGCCUAACACUGCCAAUUCCGGUCCCAAGCGCGGAUAAAAGUGGAGGGGGCGG [C32G G19U] | 0.07
21 | CCGCCUAACACUGCCAAUACCGGUCCCAAGCGCGGAUAAAAGUGGAGGGGGCGG [C32G G19A] | 0.12
22 | CCGCCUAACACUGCCAAUCCCGGUCCCAAGCGCGGAUAAAAGUGGAGGGGGCGG [C32G G19C] | 0.03
23 | CCGCCUAACACUGCCAAUGCCGGUCCCAAGCGCGCAUAAAAGUGGAGGGGGCGG [C32G G35C] | 0.07
24 | CCGCCUAACACUGCCAAUGCCGGUCCCAAGCGCGAAUAAAAGUGGAGGGGGCGG [C32G G35A] | 0.09
25 | CCGCCUAACACUGCCAAUGCCGGUCCCAAGCGCGUAUAAAAGUGGAGGGGGCGG [C32G G35U] | 0.08

Row | Variant | self-cleavage
26 | CCGCCUAACACUGCCAAUGCCGGUCCCAAGCUUGGAUAAAAGUGGAGGGGGCGG [C32U C33U] | 0.06
27 | CCGCCUAACACUGCCAAUGCCGGUCCCAAGCUGGGAUAAAAGUGGAGGGGGCGG [C32U C33G] | 0.02
28 | CCGCCUAACACUGCCAAUGCCGGUCCCAAGCUAGGAUAAAAGUGGAGGGGGCGG [C32U C33A] | 0.04
29 | CCGCCUAACACUGCCAAUGCCUGUCCCAAGCUCGGAUAAAAGUGGAGGGGGCGG [C32U G22U] | 0.07
30 | CCGCCUAACACUGCCAAUGCCCGUCCCAAGCUCGGAUAAAAGUGGAGGGGGCGG [C32U G22C] | 0.04
31 | CCGCCUAACACUGCCAAUGCCAGUCCCAAGCUCGGAUAAAAGUGGAGGGGGCGG [C32U G22A] | 0.09
32 | CCGCCUAACACUGCCAAUGCCGGUCCCAAUCGCGGAUAAAAGUGGAGGGGGCGG [C32G G30U] | 0.02
33 | CCGCCUAACACUGCCAAUGCCGGUCCCAACCGCGGAUAAAAGUGGAGGGGGCGG [C32G G30C] | 0.02
34 | CCGCCUAACACUGCCAAUGCCGGUCCCAAACGCGGAUAAAAGUGGAGGGGGCGG [C32G G30A] | 0.03
35 | CCGCCUAACACUGCCAAAGCCGGUCCCAAGCGCGGAUAAAAGUGGAGGGGGCGG [C32G U18A] | 0.14
36 | CCGCCUAACACUGCCAAGGCCGGUCCCAAGCGCGGAUAAAAGUGGAGGGGGCGG [C32G U18G] | 0.14
37 | CCGCCUAACACUGCCAACGCCGGUCCCAAGCGCGGAUAAAAGUGGAGGGGGCGG [C32G U18C] | 0.15
38 | CCGCCUAACACUGCCAAUGCCGGUCCCAAGCGCGGAGAAAAGUGGAGGGGGCGG [C32G U37G] | 0.19
39 | CCGCCUAACACUGCCAAUGCCGGUCCCAAGCGCGGAAAAAAGUGGAGGGGGCGG [C32G U37A] | 0.16
40 | CCGCCUAACACUGCCAAUGCCGGUCCCAAGCGCGGACAAAAGUGGAGGGGGCGG [C32G U37C] | 0.14
41 | CCGCCUAACACUGCCAAUGCCGGUCCCAAGCGCGGAUAAAAGUGGAGGUGGCGG [C32G G49U] | 0.05
42 | CCGCCUAACACUGCCAAUGCCGGUCCCAAGCGCGGAUAAAAGUGGAGGCGGCGG [C32G G49C] | 0.04
43 | CCGCCUAACACUGCCAAUGCCGGUCCCAAGCGCGGAUAAAAGUGGAGGAGGCGG [C32G G49A] | 0.05
44 | CCGCCUAACACUGCCAAUGCCGGCCCCAAGCGCGGAUAAAAGUGGAGGGGGCGG [C32G U24C] | 0.05
45 | CCGCCUAACACUGCCAAUGCCGGGCCCAAGCGCGGAUAAAAGUGGAGGGGGCGG [C32G U24G] | 0.02
46 | CCGCCUAACACUGCCAAUGCCGGACCCAAGCGCGGAUAAAAGUGGAGGGGGCGG [C32G U24A] | 0.06
47 | CCGCCUAACACUGCCAAUGCCGGUCCCAAGCGCGGAUAAAACUGGAGGGGGCGG [C32G G42C] | 0.08
48 | CCGCCUAACACUGCCAAUGCCGGUCCCAAGCGCGGAUAAAAUUGGAGGGGGCGG [C32G G42U] | 0.04
49 | CCGCCUAACACUGCCAAUGCCGGUCCCAAGCGCGGAUAAAAAUGGAGGGGGCGG [C32G G42A] | 0.09
